Assay results published in ChEMBL document CHEMBL4028902, “Azetidine and Piperidine Carbamates as Efficient, Covalent Inhibitors of Monoacylglycerol Lipase” (J Med Chem, 2017).
The source made the active and inactive calls. No cut-off for these calls is given here.

How the values were obtained:
[1] = target: T1, CES1 (liver carboxylesterase 1) (Homo sapiens, UniProt P23141); assay: Inhibition of human CES1 at 10 uM relative to control
T1 sequence (P23141 whole entry): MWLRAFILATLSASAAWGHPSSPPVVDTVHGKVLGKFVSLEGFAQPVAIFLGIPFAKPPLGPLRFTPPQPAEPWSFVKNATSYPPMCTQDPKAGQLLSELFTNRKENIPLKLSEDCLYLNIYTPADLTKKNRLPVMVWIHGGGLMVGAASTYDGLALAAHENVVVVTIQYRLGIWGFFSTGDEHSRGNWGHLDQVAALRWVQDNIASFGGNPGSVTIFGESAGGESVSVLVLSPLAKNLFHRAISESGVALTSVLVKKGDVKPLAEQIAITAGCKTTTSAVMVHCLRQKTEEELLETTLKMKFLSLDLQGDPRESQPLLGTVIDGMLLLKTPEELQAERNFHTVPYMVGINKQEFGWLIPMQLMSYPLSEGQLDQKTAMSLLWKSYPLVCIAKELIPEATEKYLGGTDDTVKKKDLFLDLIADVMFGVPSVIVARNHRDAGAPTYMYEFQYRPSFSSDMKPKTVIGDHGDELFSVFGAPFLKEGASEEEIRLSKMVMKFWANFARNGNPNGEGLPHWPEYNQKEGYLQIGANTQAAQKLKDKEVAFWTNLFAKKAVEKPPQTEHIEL

[2] = Cmax in C57Bl6 mouse brain at 1 mg/kg, sc; assay type: ADME, organism-based; set-up: dose 1 mg/kg, route subcutaneous
Summary of the method: (§1)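 Subcutaneous dosing of C57Bl6 mice in DMSO/Cremophor/saline (5:5:90). Plasma (NaF/K2EDTA tubes) and cerebellum collected at 0.5–24 h, 3 mice per time point. Cerebellum diluted 1:4 (w/v) with water and homogenized; samples deproteinated with methanol/acetonitrile plus internal standard, then HPLC-MS/MS. LLOQ 1.0 ng/mL plasma, 0.5 ng/mL brain homogenate. PK parameters by noncompartmental analysis.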

Mus musculus [3] = assay: In vivo inhibition of MAGL in C57Bl6 mouse assessed as increase in 2-AG levels in brain at 10 mg/kg, sc measured after 24 hrs by LC-MS/MS method; assay type: functional, organism-based
Summary of the method: (§2)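 C57Bl6 mice, 7 weeks old, 4 per cage, food and water ad libitum, dosed subcutaneously in DMSO/Cremophor/saline (5:5:90, v/v/v). Brains taken after isoflurane, cardiac puncture and cervical dislocation at 0.5, 1, 2, 4, 8, 12 and 24 h (3 mice per time point); vehicle group at 1 h. Frozen in liquid nitrogen, homogenized in 3 volumes PMSF/NH4OAc buffer pH 2.0, d5-2-AG internal standard, ACN extraction, LC-MS/MS (positive ESI, SRM).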

[4] = target: T2, Platelet-activating factor acetylhydrolase (Homo sapiens) (UniProt Q13093); conditions: 10 uM
T2 sequence (whole entry): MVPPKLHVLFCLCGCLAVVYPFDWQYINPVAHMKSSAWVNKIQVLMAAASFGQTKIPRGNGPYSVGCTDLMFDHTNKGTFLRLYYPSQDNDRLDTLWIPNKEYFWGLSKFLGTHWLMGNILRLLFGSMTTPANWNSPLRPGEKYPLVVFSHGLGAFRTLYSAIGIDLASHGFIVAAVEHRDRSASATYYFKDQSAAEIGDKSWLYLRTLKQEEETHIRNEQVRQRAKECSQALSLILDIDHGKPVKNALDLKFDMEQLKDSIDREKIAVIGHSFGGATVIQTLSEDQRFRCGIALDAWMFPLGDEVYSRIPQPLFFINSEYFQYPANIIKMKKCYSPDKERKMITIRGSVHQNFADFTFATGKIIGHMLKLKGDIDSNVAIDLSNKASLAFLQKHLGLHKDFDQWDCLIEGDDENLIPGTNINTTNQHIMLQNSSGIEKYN

[5] = target: T3, Fatty-acid amide hydrolase 1 (Homo sapiens, UniProt O00519); assay: Inhibition of human recombinant FAAH using arachidonoyl-AMC as substrate preincubated for 30 mins followed by substrate addition measured after 60 mins by fluorescence assay
T3 sequence (O00519 whole entry): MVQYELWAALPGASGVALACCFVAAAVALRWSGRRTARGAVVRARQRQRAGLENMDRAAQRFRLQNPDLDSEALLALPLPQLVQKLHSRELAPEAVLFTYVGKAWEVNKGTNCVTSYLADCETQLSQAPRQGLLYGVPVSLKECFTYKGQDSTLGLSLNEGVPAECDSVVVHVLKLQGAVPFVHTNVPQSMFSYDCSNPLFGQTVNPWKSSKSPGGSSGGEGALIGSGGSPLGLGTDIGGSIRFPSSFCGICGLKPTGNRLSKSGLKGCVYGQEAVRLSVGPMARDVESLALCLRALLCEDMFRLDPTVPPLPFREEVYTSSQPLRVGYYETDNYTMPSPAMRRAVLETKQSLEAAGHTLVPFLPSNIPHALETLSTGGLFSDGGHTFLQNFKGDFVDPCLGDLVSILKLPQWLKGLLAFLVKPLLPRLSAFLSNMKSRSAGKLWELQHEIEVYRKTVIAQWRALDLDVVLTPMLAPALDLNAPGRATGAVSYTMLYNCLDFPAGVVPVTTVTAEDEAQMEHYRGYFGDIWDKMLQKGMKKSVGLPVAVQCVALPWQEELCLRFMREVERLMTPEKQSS
Summary of the method: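 Human recombinant FAAH (0.0125 unit final) in 50 mM Tris pH 9.0, 1 mM EDTA, preincubated 30 min at room temperature with compound (final 30 μM–0.3 nM). Arachidonoyl-AMC added (5 μM final), reaction run 60 min, fluorescence Ex/Em 355/460. Percent inhibition versus no-compound and full-inhibition controls.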

Liver carboxylesterase 1 = target: T4, Liver carboxylesterase 1 (Homo sapiens, UniProt P23141); assay: Inhibition of human CES1 at 1 to 10 uM relative to control
T4 sequence (P23141 whole entry): T1 sequence (P23141 whole entry)

Mus musculus [6] = assay: In vivo inhibition of MAGL in C57Bl6 mouse assessed as increase in 2-AG levels in brain at 10 mg/kg, sc after 8 hrs by LC-MS/MS method relative to control; assay type: functional; summary of the method: as §2
[7] = Ratio of unbound drug level in C57Bl6 mouse brain to plasma at 10 mg/kg, sc; assay type: ADME, organism-based; summary of the method: as §1
[8] = Tmax in C57Bl6 mouse at 10 mg/kg, sc; assay type: ADME, organism-based; conditions: in vivo; summary of the method: as §1
Mus musculus [9] = assay: In vivo inhibition of MAGL in C57Bl6 mouse assessed as increase in 2-AG levels in brain at 1 mg/kg, sc measured at 0.5 hrs by LC-MS/MS method relative to control; assay type: functional; summary of the method: as §2

inhibition at 10 µM [1] | Cmax [2] | inhibition [4] | IC50 [5] | inhibition (INH) (Liver carboxylesterase 1) | Kp uu [7] | Tmax [8] | SMILES | inhibition (Mus musculus [3]) | fold change (FC) (Mus musculus [6]) | fold change (FC) (Mus musculus [9])
> 70% | 0.14 nM | > 70% | – | – | – | – | O=C(OC(C(F)(F)F)C(F)(F)F)N1CCC(c2ccn(-c3ccccc3)n2)CC1 | Active | – | –
– | – | – | 0.26 µM | > 70% | 0.6 | 30 min | O=C(OC(C(F)(F)F)C(F)(F)F)N1CC(c2ccn(-c3ccccc3)n2)C1 | – | 5 | 3
